Structures are written as SMILES.

Experimental findings from ChEMBL document CHEMBL1122555, “Design, synthesis, and testing of potential antisickling agents. 3. Ethacrynic acid” (J Med Chem, 1984) are described below.

Holding throughout (assay type): ADME
A short description of series [1]: Compound was evaluated, at a concentration of 10 mM acid, for its ability to increase the solubility of sickle hemoglobin. Particulars: 10000 µM. In a few lines: (§1)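 Sodium salt of acid (made with 1 equiv NaHCO3, 0.18 M stock in 0.15 M phosphate pH 7.4) diluted into HbS (~35 g %, 0.15 M phosphate), deoxygenated with dithionite, sealed in EPR tubes; final drug 5–40 mM. Spun alongside deoxy-HbS buffer control and 40 mM phenylalanine control; solubility at 35 °C, g/dL. Ratio = drug/control solubility; % increase relative to initial minus control; SD reported.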

A short description of series [2]: Compound was evaluated, at a concentration of 20 mM acid, for its ability to increase the solubility of sickle hemoglobin. Particulars: 20000 µM. The essentials: as §1
The nature of series [3]: Compound was evaluated, at a concentration of 5 mM acid, for its ability to increase the solubility of sickle hemoglobin. As to conditions: 5000 µM. In a few lines:
as §1

Series [4] is described as follows: Compound was evaluated, at a concentration of 40 mM acid, the solubility ratio is obtained by dividing the solubility of sickle hemoglobin (HbS) with the compound (grams per deciliter) by the solubility of the untreated sample (grams per deciliter). As to conditions: 40000 µM. The essentials:
as §1

Series [5] can be described thus: Compound was evaluated, at a concentration of 5 mM acid, the solubility ratio is obtained by dividing the solubility of sickle hemoglobin (HbS) with the compound (grams per deciliter) by the solubility of the untreated sample (grams per deciliter). Particulars: 5000 µM. The essentials: as §1
The nature of series [6]: Compound was evaluated, at a concentration of 10 mM acid, the solubility ratio is obtained by dividing the solubility of sickle hemoglobin (HbS) with the compound (grams per deciliter) by the solubility of the untreated sample (grams per deciliter). As to conditions: 10000 µM. In a few lines: as §1
Series [7] can be described thus: Compound was evaluated, at a concentration of 40 mM acid, for its ability to increase the solubility of sickle haemoglobin. As to conditions: 40000 µM. The essentials:
as §1

Series [8] is described as follows: Compound was evaluated, at a concentration of 20 mM acid, the solubility ratio is obtained by dividing the solubility of sickle hemoglobin (HbS) with the compound (grams per deciliter) by the solubility of the untreated sample (grams per deciliter). As to conditions: 20000 µM. The essentials:
as §1

Series [9] in a line: Compound was evaluated, at a concentration of 40 mM acid, for its ability to increase the solubility of sickle hemoglobin. Particulars: 40000 µM. The essentials:
as §1

Consider `O=C(O)COCc1ccc(Cl)c(Cl)c1`, for which the HbS solubilized in series [1] was determined as 42.6%; in series [2], 82.3%; in [3] it was 22.1%; in series [7], 88%. In addition, the Solubility ratio in series [4] worked out at 1.345; in [5], 1.087; in [6], 1.166; in series [8], 1.321.

As to `O=C(O)COCc1ccc(Br)cc1`, the HbS solubilized is listed as 25.8% in [1], 51% in series [2], 87.7% in series [9] and 13% in series [3]. Also, the Solubility ratio in [4] was 1.398; in [5], 1.059; in series [6] it was 1.118; in [8], 1.233.

In the case of `C=C(CC)C(=O)c1ccc(OCC(=O)O)c(Cl)c1Cl` [ETHACRYNIC ACID], the HbS solubilized in series [1] turned out to be 39.5%; in series [2], 76.2%; in series [9], 89.4%; in [3], 25.3%. Besides, the Solubility ratio in series [4] came out at 1.375; in [5], 1.106; in series [6], 1.166; in series [8], 1.317.
